≈ marks a conversion by molar mass, not a printed value. Calls of active or inactive are those of the source. No cut-off for these calls is given here.
Experiments:
[1] = tested on: Mycobacterium tuberculosis; assay: Potentiation of meropenem-induced bactericidal activity against wild-type replicating Mycobacterium tuberculosis H37Rv assessed as decrease in MIC90 relative to control; assay type: functional
[2] = tested on: Mycobacterium tuberculosis; assay: Bactericidal activity against wild-type non-replicating Mycobacterium tuberculosis H37Rv assessed as log reduction in CFU at 3 to 10 ug/ml incubated for 7 days measured at OD580 = 0.01 by charcoal agar resazurin assay; assay type: functional
Procedure, shortened: (§1)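 Nonreplicating wild-type H37Rv at OD580 0.01 exposed to compound for 7 days. Survivors serially diluted in PBS-tyloxapol and plated on 7H11-OADC agar; colonies counted at ~3 weeks. Limit of detection 1 colony from 10 μL undiluted sample; triplicates, one of two experiments.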

[3] = tested on: Mycobacterium tuberculosis; assay: Bactericidal activity against wild-type non-replicating Mycobacterium tuberculosis H37Rv assessed as drug tolerance development at 3 to 10 ug/ml incubated for 7 days measured at OD580 = 0.01 by charcoal agar resazurin assay; assay type: functional, organism-based
Candida albicans = assay: Antifungal activity against replicating Candida albicans measured at OD580 = 0.01; assay type: functional
Procedure, shortened: (§2)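 Replicating organisms in the paper's earlier-described bacteriologic medium; 200 μL of cells at OD580 0.01 exposed to DMSO vehicle or drug in 96-well plates; growth read by optical density.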

[4] = tested on: Mycobacterium tuberculosis; assay: Bactericidal activity against wild-type non-replicating Mycobacterium tuberculosis H37Rv infected in recombinant mouse IFN-gamma stimulated C57BL6 mouse primary BMDM assessed as log reduction in CFU at 100 ug/ml incubated for 3 days by charcoal agar resazurin assay; assay type: functional
Procedure, shortened: (§3)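 Bone marrow macrophages (~1×10^5) from 8-week female C57Bl6 mice grown in DMEM/10% FBS/10% L-cell medium, with or without 50 ng/mL mouse IFNγ. Infected with H37Rv at MOI 1–5 for 4 h, washed, then given 100 μg/mL compound in 1% DMSO for 3 or 4 days. Lysed in 0.5% Triton X-100, CFU counted on 7H11-OADC agar; morphology observed.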

[5] = tested on: Mycobacterium tuberculosis; assay: Bactericidal activity against wild-type non-replicating Mycobacterium tuberculosis H37Rv assessed as log reduction in CFU at 0.7 to 0.8 ug/ml incubated for 7 days measured at OD580 = 0.01 by charcoal agar resazurin assay; assay type: functional; procedure, shortened: as §1
Escherichia coli = assay: Antibacterial activity against replicating Escherichia coli measured at OD580 = 0.01; assay type: functional; procedure, shortened: as §2
[6] = Stability in CD-1 mouse plasma assessed as drug transformation at 1 ug/ml measured at <5 mins by LC-MS analysis; assay type: ADME, cell-free
[7] = Stability of compound in pH 12 solution assessed as parent compound remaining incubated for 4 hrs at 37 degC; assay type: physicochemical; conditions: read-out: Stability
Procedure, shortened: (§4)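 Percent parent compound remaining after 4 h incubation at 37 °C at the stated pH.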

[8] = tested on: Mycobacterium tuberculosis; assay: Bactericidal activity against wild-type non-replicating Mycobacterium tuberculosis H37Rv assessed as log reduction in CFU incubated for 7 days measured at OD580 = 0.1 in presence of 0.5 mM NaNO2 by charcoal agar resazurin assay; assay type: functional, organism-based
Procedure, shortened: (§5)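 Nonreplicating wild-type H37Rv at OD580 0.1 or 0.01 treated 7 days with or without 0.5 mM NaNO2. 10 μL spotted onto 7H11-OADC-charcoal agar and incubated 7–10 days at 37 °C. Developed with Alamar blue:Tween80 1:1 for 1 h; fluorescence read at ex 530/em 590. Complete loss of fluorescence taken as ≥2–3 log10 CFU reduction.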

[9] = Half life in mouse liver microsomes; assay type: ADME, Microsome
Procedure, shortened: (§6)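 Mouse and human liver microsomal stability run by a contract lab in triplicate.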

[10] = Half life in human plasma at 1 ug/ml by LC-MS analysis; assay type: ADME, cell-free
[11] = Stability in pH 5 non-replicating medium containing 0.5 mM NaNO2 assessed as parent compound remaining at 5 to 50 ug/ml at 37 degC measured every 12 hrs up to 144 hrs by LC-MS analysis; assay type: physicochemical; conditions: buffer
Procedure, shortened: (§7)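 Compound at 50 μg/mL in cell-free PBS pH 7.4, or nonreplicating medium pH 5.0 (BSA, tyloxapol, lysine, pantothenate omitted) with or without 0.5 mM NaNO2. Poorly soluble compounds at 5 μg/mL in 50:50 acetonitrile mixtures, pH readjusted to 5.0.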

Pseudomonas aeruginosa = assay: Antibacterial activity against replicating Pseudomonas aeruginosa measured at OD580 = 0.01; assay type: functional; procedure, shortened: as §2
[12] = tested on: Mycolicibacterium smegmatis; assay: Antibacterial activity against replicating Mycobacterium smegmatis measured at OD580 = 0.01; assay type: functional; procedure, shortened: as §2
[13] = Permeability of compound by PAMPA; assay type: ADME; conditions: read-out: permeability
Procedure, shortened: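 PAMPA membrane permeability by a contract lab; reported as mean Pe (10^-6 cm/s) and log Pe.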

[14] = Stability of compound in pH 7 solution assessed as parent compound remaining incubated for 4 hrs at 37 degC; assay type: physicochemical
[15] = Cytotoxicity against human HepG2 cells assessed as reduction in cell viability after 2 days by Celltiter-Glo reagent based assay; conditions: read-out: LD50
Procedure, shortened: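 HepG2 cells in DMEM with 10% FBS, pyruvate, glutamine and nonessential amino acids. Seeded at 3000 cells/well and exposed 2 days to compound or vehicle (≤1% DMSO final). Reported as LD50.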

[16] = Stability of compound in pH 2 solution assessed as parent compound remaining incubated for 4 hrs at 37 degC; assay type: physicochemical; conditions: read-out: Stability; procedure, shortened: as §4
[17] = Stability in mouse liver microsomes assessed as compound metabolism up to 60 mins; assay type: ADME, Microsome; conditions: 1 h; procedure, shortened: as §6
[18] = Solubility of compound in pH 7.4 solution measured after shaking for 4 hrs; assay type: physicochemical
Procedure, shortened: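 Solubility at pH 7.4 determined after shaking at room temperature for 4 h.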

Staphylococcus aureus = assay: Antibacterial activity against replicating Staphylococcus aureus measured at OD580 = 0.01; assay type: functional; procedure, shortened: as §2
[19] = Intrinsic clearance in human liver microsomes assessed per mg protein measured up to 60 mins; assay type: ADME, Microsome; conditions: 1 h; procedure, shortened: as §6
[20] = tested on: Mycobacterium tuberculosis; assay: Bactericidal activity against wild-type non-replicating Mycobacterium tuberculosis H37Rv assessed as log reduction in CFU incubated for 7 days measured at OD580 = 0.01 in presence of 0.5 mM NaNO2 by charcoal agar resazurin assay; assay type: functional, organism-based; procedure, shortened: as §5
[21] = Half life in human liver microsomes; assay type: ADME, Microsome; procedure, shortened: as §6
BMDM [22] = assay: Cytotoxicity against C57BL6 mouse primary BMDM infected with wild-type non-replicating Mycobacterium tuberculosis H37Rv assessed as cell morphological changes at 100 ug/ml after 3 days; assay type: cell-based; conditions: 72 h; procedure, shortened: as §3
[23] = tested on: Mycobacterium tuberculosis; assay: Bactericidal activity against wild-type non-replicating Mycobacterium tuberculosis H37Rv incubated for 7 days measured at OD580 = 0.01 in absence of NaNO2 by charcoal agar resazurin assay; assay type: functional, organism-based; procedure, shortened: as §5
BMDM [24] = assay: Cytotoxicity against C57BL6 mouse primary BMDM infected with wild-type non-replicating Mycobacterium tuberculosis H37Rv assessed as cell morphological changes at 100 ug/ml after 4 days; assay type: cell-based; conditions: 96 h; procedure, shortened: as §3
[25] = tested on: Mycobacterium tuberculosis; assay: Bactericidal activity against wild-type non-replicating Mycobacterium tuberculosis H37Rv infected in recombinant mouse IFN-gamma stimulated C57BL6 mouse primary BMDM assessed as log reduction in CFU at 100 ug/ml incubated for 4 days by charcoal agar resazurin assay; assay type: functional; procedure, shortened: as §3
[26] = tested on: Mycobacterium tuberculosis; assay: Bactericidal activity against wild-type non-replicating Mycobacterium tuberculosis H37Rv at 1 to 100 ug/ml incubated for 7 days measured at OD580 = 0.1 in presence of 0.06 to 1 mM NaNO2; assay type: functional, organism-based
Procedure, shortened: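 Wild-type H37Rv resuspended at OD580 0.1 in nonreplicating medium with NaNO2 at 0–1 mM, one plate per nitrite level. Exposed to compound for 7 days, then standard outgrowth assay to estimate survivors.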

[27] = Stability in pH 5 non-replicating medium assessed as parent compound remaining at 5 to 50 ug/ml at 37 degC measured every 12 hrs up to 144 hrs by LC-MS analysis; assay type: physicochemical; conditions: buffer; procedure, shortened: as §7
[28] = tested on: Mycobacterium tuberculosis; assay: Bactericidal activity against wild-type non-replicating Mycobacterium tuberculosis H37Rv assessed as reduction in CFU at 0.1 to 100 ug/ml incubated for 7 days measured at OD580 = 0.01 in presence of beta-lactamase inhibitor clavulanate by charcoal agar resazurin assay; assay type: functional, organism-based
[29] = tested on: Mycobacterium tuberculosis; assay: Bactericidal activity against wild-type replicating Mycobacterium tuberculosis H37Rv assessed as reduction in CFU in presence of beta-lactamase inhibitor clavulanate; assay type: functional, organism-based
[30] = Stability in pH 7.4 phosphate buffer solution assessed as parent compound remaining at 5 to 50 ug/ml at 37 degC measured every 12 hrs up to 144 hrs by LC-MS analysis; assay type: physicochemical; procedure, shortened: as §7

SMILES	LCK [2]	Activity [3]	MIC90 (Candida albicans) [µg/mL]	Activity [5] [deltalog10CFU/ml]	MIC90 (Escherichia coli) [µg/mL]	Stability [6]	remaining at 4 h [7] [%]	Activity [8]	t1/2 [9] [min]	t1/2 [10] [h]	Stability [11]	MIC90 (Pseudomonas aeruginosa) [µg/mL]	MIC90 [12] [µg/mL]	Papp [13] [×10⁻⁶ cm/s]	CC50 at 48 h [15] [µg/mL]	remaining at 4 h [16] [%]	Stability [17]	solubility at 4 h [18] [µM]	MIC90 (Staphylococcus aureus) [µg/mL]	CLH [19] [µL/min]	further results
O=C(O)[C@H]1/C(=C/CO)O[C@@H]2CC(=O)N21 [CLAVULANIC ACID]	–	–	–	–	–	–	–	–	–	–	–	–	–	–	–	–	–	–	–	–	fold change (FC) [1]: 4
CC1=C(c2nc(C)no2)N2C(=O)[C@@H](NC(=O)COc3ccccc3)[C@H]2SC1	>=3.4	Active	> 100	2	> 100	Unstable	0	Dose-dependent effect	< 5	2 to 3	Stable	> 100	> 100	13.4	> 100	100 to 102	Unstable	83.7 to 84 (≈ 32.3 to 32.5 µg/mL)	> 100	9.13	Activity [4]: 1 - 2 deltalog10CFU/ml; remaining at 4 h ([14]; pH 7 solution, pH 7, read-out: Stability): 101%; Activity [20]: Dose-dependent effect; t1/2 [21]: 1.27 h; Activity (BMDM [22]): Non-Toxic; Activity [23]: Active
CCCOC(=O)C1=C(C)CS[C@@H]2[C@H](NC(=O)COc3ccccc3)C(=O)N12	>=3.4	Active	> 100	2	> 100	Unstable	0	Dose-dependent effect	< 5	2 to 3	100%	> 100	> 100	7.28	75.7 to 100 (≈ 194 to 256 µM)	100 to 110	Unstable	22.7 to 23 (≈ 8.86 to 8.98 µg/mL)	> 100	8.07	Activity (BMDM [24]): Non-Toxic; Activity [25]: 1 - 2 deltalog10CFU/ml; Activity [26]: Active; Stability [27]: 100%; Activity [28]: Active; Stability ([14]; buffer, pH 7, 4 h): 133%; Activity [29]: inactive; Stability [30]: 80%; Activity [20]: Dose-dependent effect; t1/2 [21]: 1.44 h; Activity [23]: Active

Reference: ChEMBL document CHEMBL4425095, “Novel Cephalosporins Selectively Active on Nonreplicating Mycobacterium tuberculosis” (J Med Chem, 2016)
